# MrgX1 agonist: activates human MrgX1 receptor signaling; Q96LB2; MrgX1-HEK293 cells, Fluo-4 calcium fluorescence, agonist mode; hits give high values; B-score at 10 µM; 310,000 tested, 0.44% active;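 active = calcium response B-score plate-corrected fluorescence ratio at least 3 library SD, with starting fluorescence B-score inside 5 SD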
# Target sequence (Q96LB2 whole entry, looked up): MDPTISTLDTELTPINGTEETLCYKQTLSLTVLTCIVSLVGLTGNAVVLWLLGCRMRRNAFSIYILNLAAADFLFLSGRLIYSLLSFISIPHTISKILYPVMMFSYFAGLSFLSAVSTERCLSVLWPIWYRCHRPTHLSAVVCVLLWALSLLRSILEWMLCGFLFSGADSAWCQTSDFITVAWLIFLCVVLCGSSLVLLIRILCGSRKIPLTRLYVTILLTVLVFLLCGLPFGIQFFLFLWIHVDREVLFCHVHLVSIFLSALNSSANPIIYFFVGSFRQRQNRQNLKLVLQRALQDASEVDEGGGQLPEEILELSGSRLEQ
#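 Material: MrgX1-expressing HEK293 cells; input: 15,000 cells per well; doses: test compound given as first of three sequential additions; schedule: overnight plating before 1 h dye loading; technique: Fluo-4 NW calcium-flux fluorescence, kinetic read; evaluation: baseline-normalised fluorescence change ratio, B-scored; control set: plate-wise positive and negative controls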
# RGS4 pot: potentiators or activators of RGS4; HEK293 M3R/inducible RGS4, carbachol calcium flux Fluo4; hits give low values; 310,000 tested, 0.92% active; B-score at 10 µM;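 active = B-score of the integrated calcium signal more than 4 SD below the library mean, with starting fluorescence not abnormally high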;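 note: negative B-score means reduced calcium response which marks RGS4 activation or potentiation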
#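 Detection: kinetic calcium fluorescence imaging with Fluo4-AM dye, 2 µM / Material: HEK293 cells with stable M3R and inducible RGS4 / Schedule: recording 10 s baseline at 1 Hz, 100 s post-agonist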
# MrgX1 allo act: human MrgX1 positive allosteric modulation, primary screen; 310,000 tested, 0.63% active; Q96LB2; AID 588675; B-score at 10 µM; MrgX1-HEK293, Fluo-4 calcium flux, FDSS; hits give high values;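 active = plate-corrected calcium response at least 3 library SD above typical, normal starting fluorescence, not activating the receptor alone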;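 note: compound read alongside a low EC10 to EC30 dose of BAM8-22 agonist; peak minus trough fluorescence over baseline measured at the second addition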
# RGS4 block: inhibitors of human RGS4 | HEK293 M3R/RGS4 inducible, Fluo-4 calcium flux; hits give high values; triggered by carbachol at its EC20 | B-score at 10 µM | 310,000 tested, 0.45% active;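 active = B-score, a plate-corrected calcium signal, over three deviations above library mean, with baseline fluorescence within five deviations of library mean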;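 note: RGS4 expression induced by doxycycline in cells with stable M3 receptor; B-score is computed from the integrated fluorescence ratio over baseline after carbachol; higher B-score means a larger calcium signal and so more RGS4 inhibition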
# Target sequence (P49798 whole entry, looked up): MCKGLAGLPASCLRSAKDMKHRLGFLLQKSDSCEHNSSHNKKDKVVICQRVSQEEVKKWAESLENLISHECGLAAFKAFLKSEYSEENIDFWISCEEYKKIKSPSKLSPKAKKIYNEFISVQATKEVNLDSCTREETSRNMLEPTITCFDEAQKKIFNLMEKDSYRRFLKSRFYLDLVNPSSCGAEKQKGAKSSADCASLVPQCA
# MrgX1 antagonist: antagonists of human MrgX1 receptor; MRGX1-HEK293 calcium flux, Fluo-4, BAM8-22 antagonism; hits give low values; 310,000 tested, 1.3% active; Q96LB2; B-score at 10 µM;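 active = calcium-response B-score plate-corrected more than 3 library SD below zero, starting fluorescence within 5 deviations, no agonist response on first addition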;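 note: peak minus trough fluorescence over baseline after final BAM8-22 challenge near maximal dose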
# * = called active by the depositor; i = inactive; . = no result shown. A selection: hits, their analogues and other compounds. The true share with any hit is near 3.5%.
SMILES,MrgX1 agonist,RGS4 pot,MrgX1 allo act,RGS4 block,MrgX1 antagonist
O=C(c1ccccc1)C(Nc1ccccn1)c1ccccc1 (stereo not drawn),i,-7.5*,i,i,i
CCC(=O)N1CCCc2cc(S(=O)(=O)CCC(=O)Nc3ccccc3C)ccc21,i,i,i,i,i
CCCCCCCCC/C(=N\O)c1ccccn1,i,-10*,i,i,i
CCOc1ccc(C(=O)NCC(=O)NNC(=O)C2COc3ccccc3O2)cc1OCC (stereo not drawn),i,i,i,i,-5.4*
CCOC(=O)c1c(NC(=O)c2nn(CC)cc2Br)sc2c1CCCCC2,i,-7*,i,i,i
COc1ccc(NC(=O)c2ccccc2NC(=O)c2ccco2)c(OC)c1,i,i,i,i,i
CSCC(=O)NC1CCCc2c1cnn2-c1ccc(C)c(C)c1 (stereo not drawn),i,i,i,i,i
CCOc1ccc(Br)cc1/C(C)=N\NC1=NCCN1,i,-7*,i,i,i
C#CCN1C(=O)C(O)(CC(=O)/C=C/C=C/c2ccccc2)c2ccccc21 (stereo not drawn),i,i,6.7*,i,i
COn1c(-c2ccccc2)c(C=O)c2ccccc21,i,i,19*,i,i
O=C(CCC(=O)OCC(=O)c1cccc([N+](=O)[O-])c1)Nc1cccc(Cl)c1Cl,i,i,i,i,i
O=C1CCC(C(=O)N2CCCCO2)CN1Cc1ccc(Cl)cc1 (stereo not drawn),i,i,i,i,i
CCOC(=O)C1=C(c2ccccc2)NC(=S)NC1c1ccc(C)c([N+](=O)[O-])c1 (stereo not drawn),i,i,i,i,-4.9*
COc1ccc(NC(=O)CO/N=C2/CCCc3nonc32)c(OC)c1,i,i,i,i,-5.5*
COc1ccc(NS(=O)(=O)c2cccc(C(=O)NCC(c3ccccc3)N(C)C)c2)cc1 (stereo not drawn),i,i,i,i,-5*
CCS(=O)(=O)c1nc(S(=O)(=O)c2ccc(Cl)cc2)c(N2CCOCC2)s1,i,i,i,i,i
Cc1c(NC(=O)Nc2ccc(Cl)cc2)c(=O)n(-c2ccccc2)n1C,i,i,i,i,-5.9*
COc1ccc(CCNC(=O)c2ccc(NS(=O)(=O)c3ccc4[nH]c(=O)[nH]c4c3)cc2)cc1,i,i,i,i,i
COc1cccc(-c2cc(C(=O)N3CCN(c4ncccn4)CC3)c3ccccc3n2)c1,i,-7*,i,i,i
Clc1cccc(NCc2nnc(SCc3ccc(Cl)cc3Cl)o2)c1,i,-8.6*,i,i,i
CCOC(=O)c1sc(=S)n(-c2ccccc2)c1N,i,i,i,i,i
Cc1cc2nc(SCCOC(=O)Nc3ccccc3)nc(C)c2cc1C,i,i,i,i,i
CCOc1ccc(CCNC(=O)COC(=O)c2ccc(OC(C)C)cc2)cc1OCC,i,i,i,i,-4.8*
COc1ccc(OC)c(CNc2ncc(-c3cccc([N+](=O)[O-])c3)n2C)c1,i,-7*,i,i,i
CN(CC(=O)Nc1ccccc1Cl)CC(=O)Nc1sc2c(c1C(N)=O)CCC2,i,i,i,i,i
SMILES,MrgX1 agonist,RGS4 pot,MrgX1 allo act,RGS4 block,MrgX1 antagonist
CCOc1cc(S(=O)(=O)N(CC)CC)ccc1Cl,i,i,i,i,i
CCc1ccc2nc(N(CCCN(C)C)C(=O)c3ccc(S(=O)(=O)N4CCCc5ccccc54)cc3)sc2c1,i,-7.3*,i,i,i
Cc1ccc(-n2cccc2/C=C2/C(=N)N3C(=NC2=O)SN=C3S(C)(=O)=O)cc1Cl,i,.,i,.,i
CN(NC(=O)c1ccc(Cl)cc1Cl)C1=NS(=O)(=O)c2ccccc21,i,i,i,i,-6.3*
O=C(OC(C(=O)Nc1cc(Cl)cc(Cl)c1)c1ccccc1)C1=COCCO1 (stereo not drawn),i,i,i,i,-5.3*
COC(=O)c1c(-c2cccnc2)csc1NC(=O)c1ccc2c(c1)OCO2,i,i,i,i,i
CC(C)N(CCCNC(=O)c1ccc(CS(=O)(=O)c2c(Cl)cccc2Cl)o1)Cc1ccccc1,i,-8.6*,i,i,i
CCOc1ccccc1NC(=S)N1CCN(c2ccccc2F)CC1,i,i,i,i,i
O=C(Nc1cccc(Cl)c1)c1cc(N=Nc2ccc([N+](=O)[O-])cc2Cl)ccc1O,i,i,i,i,-4.6*
O=C1C(Cl)=C(Nc2ccc3cn[nH]c3c2)C(=O)c2ccccc21,i,i,i,i,-9.6*
N=C1/C(=C\c2ccc(OC(=O)c3ccccc3)cc2)C(=O)N=C2SC(N3CCOCC3)=NN12,i,i,i,i,-7.9*
CC(C)CCOc1ccc(C(=O)NCC(c2ccco2)N(C)C)cc1 (stereo not drawn),i,-7.5*,i,i,i
CCCCn1c(SCC(=O)NCc2ccco2)nc2ccccc2c1=O,i,i,i,i,i
COc1ccc(C(=O)c2sc3nc(C)cc(-c4cccs4)c3c2N)cc1,.,i,.,i,.
CN(c1ccccc1)c1nc(N)c([N+](=O)[O-])c(Nc2ccccc2F)n1,i,i,i,i,i
CCC(C(=O)NCCc1ccc(C)cc1)n1nc(C)c2c(C)n(-c3ccccc3)nc2c1=O (stereo not drawn),i,i,i,i,i
CCCCCC(=O)NNC(=S)NC(=O)c1ccc([N+](=O)[O-])cc1,61*,i,i,i,i
COC(=O)c1ccccc1-c1ccc(C(c2c(C)[nH][nH]c2=O)c2c(C)[nH][nH]c2=O)o1,i,i,i,i,i
CC(=Nc1ccc(Br)cc1)c1sc2ccccc2c1O,i,i,i,i,i
O=C(/C=C/c1ccccc1)c1ccccn1,39*,i,i,i,i
N#C/C(=C\c1ccc(Cl)cc1)c1nc2ncccc2[nH]1,i,i,19*,i,i
CCOC(=O)c1c(NC(=O)c2nn(CC)cc2Br)sc(C)c1C,i,i,i,i,i
C/C(CC(=O)Nc1cccc2c1CCCC2)=N\NC=O,i,i,i,i,i
CCNc1ccc(Br)cc(C(=O)/C=C/c2c(Cl)cccc2Cl)c1=O,i,i,i,i,-4.6*

# Screens deposited in PubChem by Johns Hopkins Ion Channel Center.
